pKi: −log10 of the molar value. Converted amounts (≈) assume the structure as drawn.
Molecular target: Sigma non-opioid intracellular receptor 1 (Cavia porcellus, UniProt Q60492)
Assay: Displacement of [3H]-(+)pentazocine from sigma-1 receptor in guinea pig brain membranes after 120 mins by scintillation counting method
Format: cell membranes, Membrane
Conditions: not given

Sequence of Sigma non-opioid intracellular receptor 1 (Q60492 whole entry): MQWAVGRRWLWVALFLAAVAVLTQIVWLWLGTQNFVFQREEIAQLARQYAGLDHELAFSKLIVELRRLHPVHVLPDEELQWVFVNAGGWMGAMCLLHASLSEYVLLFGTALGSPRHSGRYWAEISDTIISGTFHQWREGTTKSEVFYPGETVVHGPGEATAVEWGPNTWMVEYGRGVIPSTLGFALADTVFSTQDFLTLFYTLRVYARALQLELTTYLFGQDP

SMILES	pKi
Cc1ccc(CN2CCCN(C(=O)c3cccc4ccccc34)CC2)c(C)c1	7.15
O=C(c1cccs1)N1CCCN(Cc2ccccc2)CC1	6.83
Cc1ccc(CN2CCCN(C(=O)c3ccc4ccccc4n3)CC2)c(C)c1	7.54
O=C(c1cc2ccccc2o1)N1CCCN(Cc2ccccc2)CC1	8.10
Cc1ccc(CN2CCCN(C(=O)c3ccccc3)CC2)c(C)c1	6.07
Cc1ccc(CN2CCCN(C(=O)c3ccco3)CC2)c(C)c1	6.16
O=C(c1cccc2ccccc12)N1CCCN(Cc2ccccc2)CC1	7.39
O=C(c1ccncc1)N1CCCN(Cc2ccccc2)CC1	6.57

Second part, the compound after the results:

pKi	SMILES
6.47	Cc1ccc(CN2CCCN(C(=O)c3cccs3)CC2)c(C)c1
6.48	O=C(c1ccco1)N1CCCN(Cc2ccccc2)CC1
6.60	Cc1ccc(CN2CCCN(C(=O)c3ccncc3)CC2)c(C)c1
6.94	O=C(c1ccccc1)N1CCCN(Cc2ccccc2)CC1
7.70	Cc1ccc(CN2CCCN(C(=O)c3cc4ccccc4o3)CC2)c(C)c1
7.72	O=C(c1ccc2ccccc2n1)N1CCCN(Cc2ccccc2)CC1

Molecular target: Glutamate receptor ionotropic, NMDA 2B (Homo sapiens) (UniProt Q13224)
Assay: Displacement of [3H]ifenprodil from GluN2B (unknown origin) expressed in mouse L(tk-) cell membranes co-expressing GluN1a at 1 uM incubated for 120 mins by scintillation counting method relative to control
Conditions: not given

Sequence of Glutamate receptor ionotropic, NMDA 2B (Homo sapiens) (Q13224 27-1484 limits assumed): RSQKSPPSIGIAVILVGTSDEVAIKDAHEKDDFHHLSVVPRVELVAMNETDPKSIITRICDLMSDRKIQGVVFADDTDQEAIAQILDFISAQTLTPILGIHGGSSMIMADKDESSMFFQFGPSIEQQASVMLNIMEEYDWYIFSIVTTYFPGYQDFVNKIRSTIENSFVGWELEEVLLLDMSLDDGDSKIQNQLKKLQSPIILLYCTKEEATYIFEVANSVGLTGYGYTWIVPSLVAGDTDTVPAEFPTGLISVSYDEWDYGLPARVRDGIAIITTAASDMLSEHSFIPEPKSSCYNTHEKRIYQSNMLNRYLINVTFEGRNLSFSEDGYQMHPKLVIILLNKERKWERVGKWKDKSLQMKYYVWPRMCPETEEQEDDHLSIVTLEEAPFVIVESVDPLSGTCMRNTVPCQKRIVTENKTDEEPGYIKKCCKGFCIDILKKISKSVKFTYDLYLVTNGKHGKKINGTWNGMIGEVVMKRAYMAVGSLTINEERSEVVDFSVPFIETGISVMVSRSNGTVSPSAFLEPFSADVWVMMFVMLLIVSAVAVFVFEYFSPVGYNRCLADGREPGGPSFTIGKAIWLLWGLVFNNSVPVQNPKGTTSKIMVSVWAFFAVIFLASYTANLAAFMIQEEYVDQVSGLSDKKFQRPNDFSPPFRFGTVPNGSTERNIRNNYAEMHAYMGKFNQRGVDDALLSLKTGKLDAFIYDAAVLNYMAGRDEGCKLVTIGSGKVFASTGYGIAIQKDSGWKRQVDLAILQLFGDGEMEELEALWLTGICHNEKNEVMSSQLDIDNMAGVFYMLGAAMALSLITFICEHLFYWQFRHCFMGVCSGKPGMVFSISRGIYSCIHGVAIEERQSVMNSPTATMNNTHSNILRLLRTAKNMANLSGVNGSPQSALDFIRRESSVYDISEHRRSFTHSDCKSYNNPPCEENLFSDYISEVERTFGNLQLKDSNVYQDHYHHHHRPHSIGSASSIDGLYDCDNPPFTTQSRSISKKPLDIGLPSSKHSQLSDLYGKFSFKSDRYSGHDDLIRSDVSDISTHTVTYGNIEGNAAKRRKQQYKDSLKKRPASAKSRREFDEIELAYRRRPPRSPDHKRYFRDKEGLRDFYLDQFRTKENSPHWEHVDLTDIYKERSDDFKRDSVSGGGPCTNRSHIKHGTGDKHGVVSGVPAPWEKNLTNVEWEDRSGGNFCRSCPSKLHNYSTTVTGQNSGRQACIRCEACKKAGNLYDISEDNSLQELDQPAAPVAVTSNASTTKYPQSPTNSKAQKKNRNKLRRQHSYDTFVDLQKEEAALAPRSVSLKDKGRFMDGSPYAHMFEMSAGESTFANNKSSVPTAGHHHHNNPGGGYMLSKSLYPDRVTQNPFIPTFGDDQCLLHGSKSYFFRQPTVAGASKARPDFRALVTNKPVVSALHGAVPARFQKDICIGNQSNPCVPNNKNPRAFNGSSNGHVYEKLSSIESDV

SMILES	inhibition
O=C(c1cccs1)N1CCCN(Cc2ccccc2)CC1	0%
Cc1ccc(CN2CCCN(C(=O)c3ccco3)CC2)c(C)c1	0%
O=C(c1cccc2ccccc12)N1CCCN(Cc2ccccc2)CC1	9%
O=C(c1ccncc1)N1CCCN(Cc2ccccc2)CC1	0%

Continued, values first:

inhibition	SMILES
3%	Cc1ccc(CN2CCCN(C(=O)c3cccs3)CC2)c(C)c1
1%	O=C(c1ccco1)N1CCCN(Cc2ccccc2)CC1
0%	O=C(c1ccccc1)N1CCCN(Cc2ccccc2)CC1

System: not listed separately
Assay: Cytotoxicity against human PANC1 cells assessed as cell viability at 50 uM after 48 hrs by MTT assay relative to control
Format: cell-based
Conditions: PANC-1 cells, read-out: Activity
How it was run: (§1)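 Viability of human pancreatic carcinoma PANC1 and neuroblastoma SH-SY5Y cells, both chosen for high σ1R expression, measured by MTT assay across several test concentrations; viability expressed as percent.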

SMILES	viability at 48 h, 50 µM
O=C(c1cc2ccccc2o1)N1CCCN(Cc2ccccc2)CC1	196%

System: not listed separately
Assay: Cytotoxicity against human SH-SY5Y cells assessed as cell viability at 50 uM after 48 hrs by MTT assay relative to control
Format: cell-based
Conditions: read-out: Activity
How it was run: as §1

SMILES	viability at 48 h, 50 µM
O=C(c1cc2ccccc2o1)N1CCCN(Cc2ccccc2)CC1	127%

System: not listed separately
Assay: Cytotoxicity against human PANC1 cells assessed as cell viability at 100 uM after 48 hrs by MTT assay relative to control
Format: cell-based
Conditions: PANC-1 cells, read-out: Activity
How it was run: as §1

SMILES	viability at 48 h, 100 µM
Cc1ccc(CN2CCCN(C(=O)c3ccc4ccccc4n3)CC2)c(C)c1	51%
O=C(c1cc2ccccc2o1)N1CCCN(Cc2ccccc2)CC1	127%

System: not listed separately
Assay: Cytotoxicity against human SH-SY5Y cells assessed as cell viability at 100 uM after 48 hrs by MTT assay relative to control
Format: cell-based
Conditions: read-out: Activity
How it was run: as §1

SMILES	viability at 48 h, 100 µM
O=C(c1cc2ccccc2o1)N1CCCN(Cc2ccccc2)CC1	98%

Molecular target: Glutamate receptor ionotropic, NMDA 2B (Homo sapiens, UniProt Q05586+Q13224)
Assay: Displacement of [3H]ifenprodil from GluN2B (unknown origin) expressed in mouse L(tk-) cell membranes co-expressing GluN1a incubated for 120 mins by scintillation counting method
Conditions: not given

Sequence of Glutamate receptor ionotropic, NMDA 2B (Q13224 whole entry, one chain of several): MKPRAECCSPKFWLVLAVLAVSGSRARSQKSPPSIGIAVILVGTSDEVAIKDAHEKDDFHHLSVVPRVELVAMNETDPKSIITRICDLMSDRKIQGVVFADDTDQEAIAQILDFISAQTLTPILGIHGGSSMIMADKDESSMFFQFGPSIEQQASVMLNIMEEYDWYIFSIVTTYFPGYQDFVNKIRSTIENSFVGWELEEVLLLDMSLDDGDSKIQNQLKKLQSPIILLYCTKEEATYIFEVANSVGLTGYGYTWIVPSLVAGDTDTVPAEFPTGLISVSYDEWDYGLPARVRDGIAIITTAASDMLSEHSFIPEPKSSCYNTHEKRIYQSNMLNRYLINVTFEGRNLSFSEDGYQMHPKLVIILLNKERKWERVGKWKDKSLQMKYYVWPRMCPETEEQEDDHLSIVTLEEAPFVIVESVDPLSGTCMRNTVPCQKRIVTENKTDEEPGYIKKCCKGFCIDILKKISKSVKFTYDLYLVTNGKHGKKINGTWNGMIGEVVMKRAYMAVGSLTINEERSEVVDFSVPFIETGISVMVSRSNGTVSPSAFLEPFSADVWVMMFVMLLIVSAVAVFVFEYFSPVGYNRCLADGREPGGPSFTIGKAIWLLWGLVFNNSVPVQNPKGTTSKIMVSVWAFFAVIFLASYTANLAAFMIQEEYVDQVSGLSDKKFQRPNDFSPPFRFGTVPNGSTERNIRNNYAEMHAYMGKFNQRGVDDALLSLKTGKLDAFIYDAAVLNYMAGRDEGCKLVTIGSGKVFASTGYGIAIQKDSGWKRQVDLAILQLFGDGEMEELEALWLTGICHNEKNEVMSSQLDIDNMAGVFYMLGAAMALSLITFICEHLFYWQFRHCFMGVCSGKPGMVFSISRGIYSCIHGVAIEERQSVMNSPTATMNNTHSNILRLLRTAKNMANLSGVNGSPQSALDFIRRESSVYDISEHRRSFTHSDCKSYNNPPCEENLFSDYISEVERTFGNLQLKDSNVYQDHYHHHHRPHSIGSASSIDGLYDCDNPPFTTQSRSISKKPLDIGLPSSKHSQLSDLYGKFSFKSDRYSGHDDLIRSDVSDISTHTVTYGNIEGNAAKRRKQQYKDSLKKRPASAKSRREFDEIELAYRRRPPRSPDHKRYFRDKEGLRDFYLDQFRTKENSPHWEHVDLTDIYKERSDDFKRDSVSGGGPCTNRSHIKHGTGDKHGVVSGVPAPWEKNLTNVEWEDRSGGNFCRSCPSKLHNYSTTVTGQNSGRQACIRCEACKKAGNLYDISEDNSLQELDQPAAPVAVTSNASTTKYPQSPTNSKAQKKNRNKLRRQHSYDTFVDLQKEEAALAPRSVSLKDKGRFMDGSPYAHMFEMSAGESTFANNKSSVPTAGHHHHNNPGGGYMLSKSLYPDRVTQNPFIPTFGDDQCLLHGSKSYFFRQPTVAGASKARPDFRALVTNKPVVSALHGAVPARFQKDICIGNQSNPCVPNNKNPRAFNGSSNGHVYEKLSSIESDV

SMILES	pKi
Cc1ccc(CN2CCCN(C(=O)c3cccc4ccccc34)CC2)c(C)c1	7.10
Cc1ccc(CN2CCCN(C(=O)c3ccc4ccccc4n3)CC2)c(C)c1	6.97
O=C(c1cc2ccccc2o1)N1CCCN(Cc2ccccc2)CC1	5.80
Cc1ccc(CN2CCCN(C(=O)c3ccccc3)CC2)c(C)c1	6.53

Second part, the compound after the results:

pKi	SMILES
6.94	Cc1ccc(CN2CCCN(C(=O)c3ccncc3)CC2)c(C)c1
7.23	Cc1ccc(CN2CCCN(C(=O)c3cc4ccccc4o3)CC2)c(C)c1
5.82	O=C(c1ccc2ccccc2n1)N1CCCN(Cc2ccccc2)CC1

System: not listed separately
Assay: Antioxidant activity in pH 7.4 PBS assessed as H2O2 radical scavenging activity
Format: functional
Conditions: not given

SMILES	IC50
Cc1ccc(CN2CCCN(C(=O)c3ccc4ccccc4n3)CC2)c(C)c1	17.44 µg/mL (≈ 46.7 µM)
O=C(c1cc2ccccc2o1)N1CCCN(Cc2ccccc2)CC1	15.89 µg/mL (≈ 47.5 µM)
Cc1c(C)c2c(c(C)c1O)CCC(C)(C(=O)O)O2 (stereo unspecified) [TROLOX]	20.38 µg/mL (≈ 81.4 µM)
O=C1O[C@H]([C@@H](O)CO)C(O)=C1O [ASCORBIC ACID]	19.27 µg/mL (≈ 109 µM)

The next lines start with the values.

IC50	SMILES
18.56 µg/mL (≈ 51.2 µM)	Cc1ccc(CN2CCCN(C(=O)c3cc4ccccc4o3)CC2)c(C)c1
20.35 µg/mL (≈ 58.9 µM)	O=C(c1ccc2ccccc2n1)N1CCCN(Cc2ccccc2)CC1

Molecular target: T1, Sigma intracellular receptor 2 (Rattus norvegicus, UniProt Q5U3Y7)
T1 sequence (Q5U3Y7 whole entry): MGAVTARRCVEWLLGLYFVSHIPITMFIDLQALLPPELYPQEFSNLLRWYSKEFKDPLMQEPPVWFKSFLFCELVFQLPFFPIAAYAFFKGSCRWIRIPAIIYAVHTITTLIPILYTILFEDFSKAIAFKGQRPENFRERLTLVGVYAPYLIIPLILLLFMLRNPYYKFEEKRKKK
Assay: Displacement of [3H]-Di-o-tolylguanidine from sigma-2 receptor in rat liver membranes after 120 mins by scintillation counting method
Format: cell membranes, Membrane
Conditions: not given

SMILES	pKi
Cc1ccc(CN2CCCN(C(=O)c3cccc4ccccc34)CC2)c(C)c1	6.99
O=C(c1cccs1)N1CCCN(Cc2ccccc2)CC1	6.53
Cc1ccc(CN2CCCN(C(=O)c3ccc4ccccc4n3)CC2)c(C)c1	7.46
O=C(c1cc2ccccc2o1)N1CCCN(Cc2ccccc2)CC1	7.33
Cc1ccc(CN2CCCN(C(=O)c3ccccc3)CC2)c(C)c1	5.41
Cc1ccc(CN2CCCN(C(=O)c3ccco3)CC2)c(C)c1	5.41
O=C(c1cccc2ccccc12)N1CCCN(Cc2ccccc2)CC1	6.73
O=C(c1ccncc1)N1CCCN(Cc2ccccc2)CC1	6.31

Next, values leading:

pKi	SMILES
5.74	Cc1ccc(CN2CCCN(C(=O)c3cccs3)CC2)c(C)c1
6.25	O=C(c1ccco1)N1CCCN(Cc2ccccc2)CC1
5.70	Cc1ccc(CN2CCCN(C(=O)c3ccncc3)CC2)c(C)c1
7.55	Cc1ccc(CN2CCCN(C(=O)c3cc4ccccc4o3)CC2)c(C)c1
7.33	O=C(c1ccc2ccccc2n1)N1CCCN(Cc2ccccc2)CC1

Molecular target: T2, Sigma intracellular receptor 2 (Rattus norvegicus) (UniProt Q5U3Y7)
T2 sequence (whole entry): T1 sequence (Q5U3Y7 whole entry)
Assay: Displacement of [3H]-Di-o-tolylguanidine from sigma-2 receptor in rat liver membranes at 1 uM after 120 mins by scintillation counting method relative to control
Format: cell membranes
Conditions: Membrane

inhibition	SMILES
0%	O=C(c1ccccc1)N1CCCN(Cc2ccccc2)CC1

System: SH-SY5Y
Assay: Cytotoxicity against human SH-SY5Y cells at 12.5 to 100 uM after 48 hrs by MTT assay
Format: cell-based
Conditions: not given
How it was run: as §1

SMILES	Activity
Cc1ccc(CN2CCCN(C(=O)c3cc4ccccc4o3)CC2)c(C)c1	Non-Toxic

System: PANC-1
Assay: Cytotoxicity against human PANC1 cells at 12.5 to 100 uM after 48 hrs by MTT assay
Format: cell-based
Conditions: panc-1, 48 h
How it was run: as §1

SMILES	Activity
Cc1ccc(CN2CCCN(C(=O)c3cc4ccccc4o3)CC2)c(C)c1	Non-Toxic

System: not listed separately
Assay: Antioxidant activity assessed as ABTS radical scavenging activity incubated for 40 mins
Format: functional
Conditions: not given

SMILES	IC50
Cc1ccc(CN2CCCN(C(=O)c3ccc4ccccc4n3)CC2)c(C)c1	9.43 µg/mL (≈ 25.2 µM)
O=C(c1cc2ccccc2o1)N1CCCN(Cc2ccccc2)CC1	12.71 µg/mL (≈ 38 µM)
Cc1c(C)c2c(c(C)c1O)CCC(C)(C(=O)O)O2 (stereo unspecified) [TROLOX]	18.73 µg/mL (≈ 74.8 µM)
O=C1O[C@H]([C@@H](O)CO)C(O)=C1O [ASCORBIC ACID]	12.75 µg/mL (≈ 72.4 µM)

Further lines, results first:

IC50	SMILES
10.05 µg/mL (≈ 27.7 µM)	Cc1ccc(CN2CCCN(C(=O)c3cc4ccccc4o3)CC2)c(C)c1
14.26 µg/mL (≈ 41.3 µM)	O=C(c1ccc2ccccc2n1)N1CCCN(Cc2ccccc2)CC1

Source: ChEMBL document CHEMBL4613279, “Synthesis, Cytotoxicity Evaluation, and Computational Insights of Novel 1,4-Diazepane-Based Sigma Ligands” (ACS Med Chem Lett, 2020)
